Experiment [1] addresses Pantothenate synthetase (Mycobacterium tuberculosis (strain ATCC 25618 / H37Rv)) (UniProt P9WIL5). Description: Recombinant Mtb pantothenate synthetase (PanC) inhibitors, coupled enzyme, confirmatory (AID 375; call rule not given here;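 note: 0% = full reaction with vehicle and 100% = no enzyme background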). The conditions noted are these: coupled enzyme assay; at 10 µM, stronger effect = higher value.
The nature of experiment [2]: reducers of endogenous Her2 protein level, primary screen, SKBR3 breast tumor cells, AlphaScreen, ATP viability (AID 461;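 active = Her2 level under about 52% in both replicate screens, with viability over 70% of control, limit read from the data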;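 for Her2 level: lower value means less Her2 protein in the cells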;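 for viability: percent of carrier control wells set as 100% viability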). The conditions noted are these: 18-24 h, measured here: SKBR3 viability, ATP luminescence, at 10 µM. (In general: Bead proximity is the source of the signal in Alpha formats.)
Experiment [3] concerns the target Receptor tyrosine-protein kinase erbB-2 (Homo sapiens) (UniProt P04626). Described as above. To be noted: 18-24 h, at 10 µM, stronger effect = lower value.
The nature of experiment [4]: SK-BR-3 cell growth inhibitors, pilot screen, 24 h, human (AID 572).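 Note: compound exposure lasted between 18 and 24 h rather than exactly 24 h; 100% = carrier-treated control wells.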 To be noted: SK-BR-3 viability, CellTiter-Glo luminescence, at 10 µM, stronger effect = lower value.
Experiment [5] is described as follows: HUVEC growth inhibition – cell-based, human, primary screen (AID 575;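 active = viability at or below 30% in both replicate assays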;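 note: 100% = median of untreated cell wells with 0.1% DMSO on each plate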). The conditions noted are these: HUVEC proliferation, CellTiter-Glo luminescence, 72 h; at 10 µM; stronger effect = lower value. The procedure, abridged: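 Assay system: Primary human umbilical vein endothelial cells | Quantity: 1250 cells per well | Medium: Supplemented EBM, 2% fetal bovine serum | Detection: CellTiter-Glo luminescence measuring cellular ATP | Read-out: % viability vs DMSO wells | Plate: Collagen-coated 384-well format | Times: 72 h exposure, 37 °C, 5% CO2, 30 min RT equilibration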
For orientation: Cellular ATP, detected with luciferase, serves as a proxy for viable cell number.

Experiment [6] in a line: growth inhibitors of H69AR lung tumor, primary screen, human, duplicate replicates (AID 580;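 active = viability at or under a set limit in both replicates, limit being median viability minus 3 SD, cut at about 48% in these data, passing the limit was not always enough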;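 note: 100% = mean luminescence of untreated wells and 0% = no signal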). To be noted: H69AR lung tumor cells viability, ATP luminescence, 72 h; at 10 µM; stronger effect = lower value.
Experiment [7] is described as follows: reversal of MRP1-mediated doxorubicin resistance, pilot screen, H69AR cells, doxorubicin co-treatment (AID 601;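 active = viability loss from added drug above about 55%, and viability with drug at most 40%, in both replicates, limit read from the data, passing the limit was not always enough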). To be noted: CellTiter-Glo, 72 h, at 10 µM; for differential viability (reversal): stronger effect = higher value.
Experiment [8] can be described thus: 384-well plate pilot, post-Golgi transport modulator project, inhibition of yeast transport mutant growth (AID 636; in the data active = inhibition above about 31%). To be noted: absorbance 615 nm, about 18 h, stronger effect = higher value.
Experiment [9] is described as follows: growth suppression of yeast trafficking mutant, preliminary HTS, modulators of trafficking downstream of Golgi apparatus project, 1536-format plate, OD 615 nm (AID 637; in the data active = inhibition above about 30%). The conditions noted are these: yeast transport mutant growth, absorbance 615 nm, 18 h; stronger effect = higher value.
Where [10] appears, read: H69AR cells + 2 uM doxorubicin, measured here: viability with 2 uM doxorubicin, stronger effect = lower value.
Where [11] appears, read: H69AR cells, compound alone cytotoxicity.

Experimental findings from PubChem BioAssay are described below.

Active and inactive are the calls of the source.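 Rule for the calls, unless noted: active = viability at or below 10% of carrier control in both of two separate runs; inconclusive = viability at or below 10% in only one of the two runs; inactive = the rest.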

Receptor tyrosine-protein kinase erbB-2 (Homo sapiens), sequence (P04626 whole entry, looked up): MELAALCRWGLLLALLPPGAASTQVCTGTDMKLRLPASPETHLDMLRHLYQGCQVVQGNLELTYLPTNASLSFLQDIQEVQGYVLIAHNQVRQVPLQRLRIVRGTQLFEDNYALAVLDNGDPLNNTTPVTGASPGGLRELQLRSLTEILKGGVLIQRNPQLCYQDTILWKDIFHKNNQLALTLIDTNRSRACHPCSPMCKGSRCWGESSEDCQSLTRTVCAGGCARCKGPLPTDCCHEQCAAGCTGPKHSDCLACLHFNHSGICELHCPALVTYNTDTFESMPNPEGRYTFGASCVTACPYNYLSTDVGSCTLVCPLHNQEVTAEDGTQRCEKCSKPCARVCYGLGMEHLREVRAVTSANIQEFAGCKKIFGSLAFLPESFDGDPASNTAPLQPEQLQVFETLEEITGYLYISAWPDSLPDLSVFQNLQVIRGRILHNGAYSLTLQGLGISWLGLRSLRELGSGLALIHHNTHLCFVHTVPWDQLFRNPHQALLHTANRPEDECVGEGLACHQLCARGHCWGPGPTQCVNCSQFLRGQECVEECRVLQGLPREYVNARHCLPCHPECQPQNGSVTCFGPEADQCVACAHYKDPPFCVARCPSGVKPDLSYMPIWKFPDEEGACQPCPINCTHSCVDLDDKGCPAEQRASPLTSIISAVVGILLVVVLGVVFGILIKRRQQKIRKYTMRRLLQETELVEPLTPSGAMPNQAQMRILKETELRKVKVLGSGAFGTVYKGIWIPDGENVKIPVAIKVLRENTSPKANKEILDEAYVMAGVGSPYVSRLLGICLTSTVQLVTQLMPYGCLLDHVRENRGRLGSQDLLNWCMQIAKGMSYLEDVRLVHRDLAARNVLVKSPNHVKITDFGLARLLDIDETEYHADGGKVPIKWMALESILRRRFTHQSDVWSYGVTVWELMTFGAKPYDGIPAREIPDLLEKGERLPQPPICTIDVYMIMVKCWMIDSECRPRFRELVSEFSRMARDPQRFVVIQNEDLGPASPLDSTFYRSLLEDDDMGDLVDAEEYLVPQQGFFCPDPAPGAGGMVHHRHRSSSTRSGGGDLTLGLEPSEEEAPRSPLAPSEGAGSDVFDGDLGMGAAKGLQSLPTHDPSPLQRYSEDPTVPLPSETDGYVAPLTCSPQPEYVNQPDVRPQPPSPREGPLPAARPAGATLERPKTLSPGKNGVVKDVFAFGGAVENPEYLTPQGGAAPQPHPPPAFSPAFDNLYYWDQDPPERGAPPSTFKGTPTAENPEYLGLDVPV
Pantothenate synthetase (Mycobacterium tuberculosis (strain ATCC 25618 / H37Rv)), sequence (P9WIL5 whole entry, looked up): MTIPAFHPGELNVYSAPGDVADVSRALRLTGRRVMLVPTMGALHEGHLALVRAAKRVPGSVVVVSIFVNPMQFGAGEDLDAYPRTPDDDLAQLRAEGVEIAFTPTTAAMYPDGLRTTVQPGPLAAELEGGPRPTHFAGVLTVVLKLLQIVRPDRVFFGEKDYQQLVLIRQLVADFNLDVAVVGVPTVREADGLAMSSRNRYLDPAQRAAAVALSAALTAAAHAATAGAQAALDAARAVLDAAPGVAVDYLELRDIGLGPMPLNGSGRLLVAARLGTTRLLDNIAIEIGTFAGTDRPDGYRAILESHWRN

By inhibition is commonly meant the relative decrease from the control value, in per cent. As a reminder, the viability is a read-out of living cells in per cent, often relative to untreated cells. Regarding `CCOC(=O)C1CCCCC12C(C#N)=C(N)Oc1n[nH]c(C)c12` (stereo not given), the inhibition in [1] is 0% (inactive); in [8], 0.66% (inactive); in experiment [9] it was 25.1% (inactive). Besides, the viability is 91.5% in experiment [2]; 91.5% (inactive) in experiment [4]; 96% (inactive) in experiment [5]; 93.3% (inactive) in experiment [6]; 99.6% in experiment [7] (setting [10]); 93.3% in experiment [7] (setting [11]). Also, the Her2 level in experiment [3] was 94.5% (inactive). For the same compound, in [7] (H69AR cells + 2 uM doxorubicin), the differential viability (reversal) was -6.3% (inactive).
Regarding `O=C(CN1C(=O)CN=C(c2ccccc2)c2ccccc21)NCc1ccco1`, the values for the inhibition in experiment [1], in [8] and in experiment [9] were 2% (inactive), -3.42% (inactive) and -5% (inactive), respectively. Also, the viability is 98% in [2]; 98% (inactive) in experiment [4]; 96.7% (inactive) in [5]; 80.4% (inactive) in experiment [6]; 81.7% in [7] (setting [10]); 80.4% in experiment [7] (setting [11]). The Her2 level in experiment [3] is 100% (inactive). The differential viability (reversal) in [7] (H69AR cells + 2 uM doxorubicin) is -1.24% (inactive).
As to `CC1CCN2c3nc4ccccn4c(=O)c3CC3(C(=O)N(C)C(=O)N(C)C3=O)C2C1` (stereo not given), the inhibition was 0% (inactive) in experiment [1], -1.32% (inactive) in [8] and 1.64% (inactive) in experiment [9]. For the same compound, the viability in [2] is 101%; in experiment [4] it was 101% (inactive); in experiment [5] it was 93% (inactive); in [6] it was 93.5% (inactive); in experiment [7] (setting [10]) it was 102%; in experiment [7] (setting [11]), 93.5%. For the same compound, in [3], the Her2 level was 72.5% (inactive). In experiment [7] (H69AR cells + 2 uM doxorubicin), the differential viability (reversal) is -8.53% (inactive).
As for `Cc1ccc(-n2c(O)c(C=NCCN3CCOCC3)c(=O)[nH]c2=O)cc1`, the inhibition in experiment [1] was 3% (inactive); in experiment [8], -5.2% (inactive); in [9] it was 2.26% (inactive). The viability in [2] is 124%; in [4], 124% (inactive); in experiment [5] it was 93.4% (inactive); in experiment [6] it was 102% (inactive); in [7] (setting [10]) it was 93.5%; in experiment [7] (setting [11]) it was 102%. Further, the Her2 level in experiment [3] was 96.5% (inactive). In addition, the differential viability (reversal) in experiment [7] (H69AR cells + 2 uM doxorubicin) was 8.65% (inactive).
As for `O=C(c1ccncc1)C12CN3CN(CN(C3)C1)C2`, the inhibition in experiment [1] was 0% (inactive); in [8], -3.25% (inactive); in experiment [9], -2.5% (inactive). For the same compound, the viability in [2] is 115%; in experiment [4] it was 115% (inactive); in [5] it was 97.6% (inactive); in [6] it was 89.5% (inactive); in experiment [7] (setting [10]), 84.4%; in experiment [7] (setting [11]) it was 89.5%. Further, the Her2 level in experiment [3] is 114% (inactive). The differential viability (reversal) in experiment [7] (H69AR cells + 2 uM doxorubicin) was 5.16% (inactive).
On to `CCn1c(C)c(C(=O)O)c2cc(OC)ccc21`, for which the inhibition in experiment [1] is 4% (inactive); in experiment [8] it was -3.2% (inactive); in experiment [9], -0.65% (inactive). In addition, the viability in experiment [2] is 88.5%; in [4], 88.5% (inactive); in experiment [5] it was 105% (inactive); in [6], 96.1% (inactive); in experiment [7] (setting [10]) it was 101%; in experiment [7] (setting [11]), 96.1%. Besides, the Her2 level in [3] was 76% (inactive). The differential viability (reversal) in experiment [7] (H69AR cells + 2 uM doxorubicin) is -4.98% (inactive).
With `CC(C)C(=O)N1CCN(CCN=Cc2c(O)n(C)c(=O)n(C)c2=O)CC1`, the inhibition in experiment [1] is 3% (inactive); in experiment [8], -5.39% (inactive); in [9] it was -1.48% (inactive). The viability in experiment [2] is 100%; in [4] it was 100% (inactive); in experiment [5], 122% (inactive); in [6], 96.5% (inactive); in experiment [7] (setting [10]), 96.7%; in experiment [7] (setting [11]), 96.5%. For the same compound, the Her2 level in experiment [3] was 116% (inactive). In addition, in experiment [7] (H69AR cells + 2 uM doxorubicin), the differential viability (reversal) is -0.17% (inactive).
In the case of `O=c1[nH]c(=O)n(-c2ccc(F)cc2)c(O)c1C=Nc1ccccc1N1CCCC1`, the inhibition is 8% (inactive) in experiment [1], -3.55% (inactive) in experiment [8] and 3% (inactive) in experiment [9]. Moreover, the viability in [2] is 97.5%; in experiment [4], 97.5% (inactive); in experiment [5], 73.9% (inactive); in experiment [6], 61.3% (inactive); in [7] (setting [10]) it was 68.2%; in experiment [7] (setting [11]), 61.3%. Besides, the Her2 level in experiment [3] is 105% (inactive). Further, in experiment [7] (H69AR cells + 2 uM doxorubicin), the differential viability (reversal) was -6.94% (inactive).
On to `CC(=O)N1CC(=O)Nc2ccc(Cl)cc2C1c1ccc(F)cc1` (stereo not given), for which the inhibition is 0% (inactive) in [1], -3.29% (inactive) in experiment [8] and -3.45% (inactive) in [9]. The viability in [2] is 92.5%; in experiment [4], 92.5% (inactive); in experiment [5], 88.5% (inactive); in [6], 97.5% (inactive); in experiment [7] (setting [10]), 72%; in experiment [7] (setting [11]), 97.5%. In addition, the Her2 level in [3] is 102% (inactive). The differential viability (reversal) in experiment [7] (H69AR cells + 2 uM doxorubicin) is 25.5% (inactive).
In the case of `Cc1cc(C)c(C(=O)CN2CCOCC2)c(C)c1`, the inhibition in [1] was 2% (inactive); in experiment [8], -5.19% (inactive); in experiment [9], -0.33% (inactive). For the same compound, the viability in experiment [2] is 105%; in [4], 105% (inactive); in experiment [5], 83.7% (inactive); in [6], 74% (inactive); in experiment [7] (setting [10]), 80.7%; in experiment [7] (setting [11]) it was 74%. In experiment [3], the Her2 level was 98.5% (inactive). For the same compound, the differential viability (reversal) in experiment [7] (H69AR cells + 2 uM doxorubicin) is -6.78% (inactive).
Consider `CC(C)OCCCNC(=O)c1c(N)n(CC2CCCO2)c2nc3ccccc3nc12` (stereo not given), for which the results for the inhibition in [1], in experiment [8] and in experiment [9] were 2% (inactive), -4.8% (inactive) and -4.13% (inactive), respectively. Besides, the viability in [2] is 100%; in experiment [4], 100% (inactive); in experiment [5], 55.2% (inactive); in [6], 59.6% (inactive); in experiment [7] (setting [10]), 79.2%; in experiment [7] (setting [11]), 59.6%. Moreover, in [3], the Her2 level is 71.5% (inactive). Further, in experiment [7] (H69AR cells + 2 uM doxorubicin), the differential viability (reversal) is -19.6% (inactive).
`Cn1c(=O)cc(OCC(=O)N2CCN(C3CCCCC3)CC2)c2ccccc21`: the inhibition was 0% (inactive) in [1], -1.47% (inactive) in experiment [8] and -1.15% (inactive) in [9]. For the same compound, the viability is 87% in experiment [2]; 87% (inactive) in experiment [4]; 82% (inactive) in experiment [5]; 85.2% (inactive) in experiment [6]; 82.1% in [7] (setting [10]); 85.2% in experiment [7] (setting [11]). For the same compound, in experiment [3], the Her2 level was 88% (inactive). Besides, the differential viability (reversal) in experiment [7] (H69AR cells + 2 uM doxorubicin) is 3.09% (inactive).
As for `COc1ccccc1N1CCN(Cc2c(F)cccc2F)CC1`, the figures for the inhibition in experiment [1], in [8] and in [9] were 1% (inactive), -1.69% (inactive) and 0.98% (inactive), respectively. Moreover, the viability in [2] is 89%; in experiment [4], 89% (inactive); in experiment [5] it was 107% (inactive); in experiment [6], 94.2% (inactive); in experiment [7] (setting [10]), 96.8%; in experiment [7] (setting [11]), 94.2%. The Her2 level in experiment [3] is 88.5% (inactive). Also, the differential viability (reversal) in [7] (H69AR cells + 2 uM doxorubicin) is -2.56% (inactive).
For `COc1ccc(OC)c(C2=NOC(C(=O)N3CCC4(CC3)OCCO4)C2)c1` (stereo not given), the inhibition in [1] is 7% (inactive); in experiment [8], -6.49% (inactive); in [9], 0.5% (inactive). For the same compound, the viability in [2] is 106%; in experiment [4], 106% (inactive); in experiment [5], 103% (inactive); in experiment [6] it was 99% (inactive); in experiment [7] (setting [10]) it was 86%; in experiment [7] (setting [11]), 99%. Moreover, the Her2 level in [3] is 99% (inactive). The differential viability (reversal) in experiment [7] (H69AR cells + 2 uM doxorubicin) was 13% (inactive).
Consider `Cn1c(=O)cc(SCC(=O)N2CCC3(CC2)OCCO3)c2ccc(Cl)cc21`, for which the inhibition in experiment [1] is 9% (inactive); in experiment [8] it was -3.03% (inactive); in experiment [9] it was 1.77% (inactive). The viability is 116% in experiment [2]; 116% (inactive) in experiment [4]; 87.6% (inactive) in experiment [5]; 79.1% (inactive) in experiment [6]; 70.3% in [7] (setting [10]); 79.1% in experiment [7] (setting [11]). The Her2 level in experiment [3] was 94.5% (inactive). In addition, in [7] (H69AR cells + 2 uM doxorubicin), the differential viability (reversal) is 8.79% (inactive).
